Measured values reported in ChEMBL document CHEMBL2413060, “Synthesis, biological evaluation and molecular docking studies of some pyrimidine derivatives” (2013).

Legend:
Assay type in all cases: functional
SF-295 [1] = experiment: Cytotoxicity against human SF295 cells assessed as growth inhibition at 10 uM; conditions: read-out: GI
Outline: (§1)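 Single-dose screen on human tumour cell lines. Growth of treated cells is expressed as percent of untreated growth, plotted as a mean graph, and reported as percent growth inhibition.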

HOP-92 = experiment: Cytotoxicity against human HOP92 cells assessed as growth inhibition at 10 uM; conditions: read-out: GI
UACC-257 = experiment: Cytotoxicity against human UACC257 cells
Outline: (§2)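 Five-dose in vitro screen across the full sixty-cell human tumour line panel. Three response parameters were derived from the dose-response data: GI50, TGI and LC50, expressed in μM/l.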

OVCAR-3 = experiment: Cytotoxicity against human OVCAR3 cells
Outline: (§3)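 Five-dose in vitro screen on the full sixty human tumour cell line panel. Three response parameters derived per cell line: GI50, TGI and LC50, given in μM.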

BT-549 [2] = experiment: Cytotoxicity against human BT549 cells assessed as growth inhibition at 10 uM; conditions: read-out: GI
U-251 = experiment: Cytotoxicity against human U251 cells; outline: as §2
A498 [3] = experiment: Cytotoxicity against human A498 cells assessed as growth inhibition at 10 uM; conditions: read-out: GI
SK-MEL-28 = experiment: Cytotoxicity against human SK-MEL-28 cells; outline: as §3
SW-620 = experiment: Cytotoxicity against human SW620 cells; outline: as §3
UACC-62 = experiment: Cytotoxicity against human UACC62 cells assessed as growth inhibition at 10 uM; conditions: read-out: GI
Outline: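 Single-dose screen in a sixty-cell human tumour line panel; percent growth of treated cells relative to untreated was read and reported as percentage growth inhibition, shown as a mean graph. Compounds meeting the threshold inhibition criteria went on to five-dose testing.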

Shigella flexneri = experiment: Antibacterial activity against Shigella flexneri ATCC 15391 assessed as diameter of inhibition zone at 1 mg/ml after 24 hrs by cup diffusion method (reference value: 17 mm); conditions: ATCC 15391, 24 h, read-out: DIZ
SF-295 [4] = experiment: Cytotoxicity against human SF295 cells; outline: as §3
NCI-H226 = experiment: Cytotoxicity against human NCI-H226 cells; outline: as §3
OVCAR-5 = experiment: Cytotoxicity against human OVCAR5 cells; outline: as §3
K562 = experiment: Cytotoxicity against human K562 cells
MDA-MB-468 = experiment: Cytotoxicity against human MDA-MB-468 cells assessed as growth inhibition at 10 uM; conditions: read-out: GI; outline: as §1
RPMI-8226 [5] = experiment: Cytotoxicity against human RPMI8226 cells; outline: as §3
NCI/ADR-RES = experiment: Cytotoxicity against human NCI/ADR-RES cells; outline: as §3
MOLT-4 = experiment: Cytotoxicity against human MOLT4 cells; outline: as §3
BT-549 [6] = experiment: Cytotoxicity against human BT549 cells
IGROV-1 [7] = experiment: Cytotoxicity against human IGROV1 cells
Pseudomonas aeruginosa = experiment: Antibacterial activity against Pseudomonas aeruginosa ATCC 9027 assessed as diameter of inhibition zone at 1 mg/ml after 24 hrs by cup diffusion method (reference value: 16 mm); conditions: ATCC 9027, 24 h, read-out: DIZ
NCI-H522 = experiment: Cytotoxicity against human NCI-H522 cells; outline: as §3
HCC 2998 = experiment: Cytotoxicity against human HCC2998 cells
RPMI-8226 [8] = experiment: Cytotoxicity against human RPMI8226 cells assessed as growth inhibition at 10 uM; conditions: read-out: GI; outline: as §1
ACHN = experiment: Cytotoxicity against human ACHN cells
SNB-75 [9] = experiment: Cytotoxicity against human SNB75 cells assessed as growth inhibition at 10 uM; conditions: read-out: GI; outline: as §1
IGROV-1 [10] = experiment: Cytotoxicity against human IGROV1 cells assessed as growth inhibition at 10 uM; conditions: read-out: GI
LOX IMVI = experiment: Cytotoxicity against human LOXIMVI cells
SK-OV-3 = experiment: Cytotoxicity against human SKOV3 cells assessed as growth inhibition at 10 uM; conditions: read-out: GI; outline: as §1
SNB-75 [11] = experiment: Cytotoxicity against human SNB75 cells; outline: as §3
OVCAR-4 = experiment: Cytotoxicity against human OVCAR4 cells; outline: as §3
A498 [12] = experiment: Cytotoxicity against human A498 cells
MCF7 = experiment: Cytotoxicity against human MCF7 cells assessed as growth inhibition at 10 uM; conditions: read-out: GI; outline: as §1
MDA-MB-435 = experiment: Cytotoxicity against human MDA-MB-435 cells; outline: as §3
HCT-15 = experiment: Cytotoxicity against human HCT15 cells
T47D = experiment: Cytotoxicity against human T47D cells; outline: as §3
NCI-H322M = experiment: Cytotoxicity against human NCI-H322M cells; outline: as §3
SK-MEL-5 = experiment: Cytotoxicity against human SK-MEL-5 cells; outline: as §3
[13] = read-out: LC50 (the source's name)

`N#Cc1c(-c2ccccc2)nc(SCC2CO2)nc1N1CCOCC1` (stereo unspecified) showed an inhibition of growth at 10 µM (SF-295 [1]) of 90.9%, an inhibition of growth at 10 µM (HOP-92) of 81.7% and a GI50 (UACC-257) of 50.7 µM. It also gave a TGI (UACC-257) greater than 100 µM, a CC50 (UACC-257; [13]) greater than 100 µM and a GI50 (OVCAR-3) of 4.19 µM. For the same compound, the TGI (OVCAR-3) was 47.8 µM, the CC50 (OVCAR-3; [13]) was greater than 100 µM and the inhibition of growth at 10 µM (BT-549 [2]) was 88.6%. It also gave a GI50 (U-251) of 22.1 µM, a TGI (U-251) greater than 100 µM and a CC50 (U-251; [13]) greater than 100 µM. The inhibition of growth at 10 µM (A498 [3]) was 115%, the GI50 (SK-MEL-28) was 5.45 µM and the TGI (SK-MEL-28) was 98.3 µM. The CC50 (SK-MEL-28; [13]) was greater than 100 µM, the GI50 (SW-620) was 25 µM and the TGI (SW-620) was greater than 100 µM. For the same compound, the CC50 (SW-620; [13]) was greater than 100 µM, the inhibition of growth at 10 µM (UACC-62) was 48.1% and the zone of inhibition at 1000 µg/mL (Shigella flexneri) was 18 mm. For the same compound, the GI50 (SF-295 [4]) was 1460 nM, the TGI (SF-295 [4]) was 20.4 µM and the CC50 (SF-295 [4]; [13]) was greater than 100 µM. It also gave a GI50 (NCI-H226) of 10.1 µM, a TGI (NCI-H226) greater than 100 µM and a CC50 (NCI-H226; [13]) greater than 100 µM. It also gave a GI50 (OVCAR-5) of 1700 nM, a TGI (OVCAR-5) greater than 100 µM and a CC50 (OVCAR-5; [13]) greater than 100 µM. It also gave a GI50 (K562) greater than 100 µM, a TGI (K562) greater than 100 µM and a CC50 (K562; [13]) greater than 100 µM. It also gave an inhibition of growth at 10 µM (MDA-MB-468) of 44.1%, a GI50 (RPMI-8226 [5]) of 14.1 µM and a TGI (RPMI-8226 [5]) of 91.8 µM. For the same compound, the CC50 (RPMI-8226 [5]; [13]) was greater than 100 µM, the GI50 (NCI/ADR-RES) was 11.8 µM and the TGI (NCI/ADR-RES) was greater than 100 µM. It also gave a CC50 (NCI/ADR-RES; [13]) greater than 100 µM, a GI50 (MOLT-4) of 28.9 µM and a TGI (MOLT-4) greater than 100 µM. It also gave a CC50 (MOLT-4; [13]) greater than 100 µM, a GI50 (BT-549 [6]) of 3.22 µM and a TGI (BT-549 [6]) greater than 100 µM. The CC50 (BT-549 [6]; [13]) was greater than 100 µM, the GI50 (IGROV-1 [7]) was 1790 nM and the TGI (IGROV-1 [7]) was 23.3 µM. The CC50 (IGROV-1 [7]; [13]) was greater than 100 µM, the zone of inhibition at 1000 µg/mL (Pseudomonas aeruginosa) was 17 mm and the GI50 (NCI-H522) was 72.5 µM. It also gave a TGI (NCI-H522) greater than 100 µM, a CC50 (NCI-H522; [13]) greater than 100 µM and a GI50 (HCC 2998) of 253 nM. For the same compound, the TGI (HCC 2998) was 18.2 µM, the CC50 (HCC 2998; [13]) was greater than 100 µM and the inhibition of growth at 10 µM (RPMI-8226 [8]) was 52.1%. For the same compound, the GI50 (ACHN) was 3.23 µM, the TGI (ACHN) was greater than 100 µM and the CC50 (ACHN; [13]) was greater than 100 µM. It also gave an inhibition of growth at 10 µM (SNB-75 [9]) of 65.9%, an inhibition of growth at 10 µM (IGROV-1 [10]) of 61.9% and a GI50 (LOX IMVI) of 6.48 µM. For the same compound, the TGI (LOX IMVI) was greater than 100 µM, the CC50 (LOX IMVI; [13]) was greater than 100 µM and the inhibition of growth at 10 µM (SK-OV-3) was 71.9%. It also gave a GI50 (SNB-75 [11]) of 2150 nM, a TGI (SNB-75 [11]) of 68.2 µM and a CC50 (SNB-75 [11]; [13]) greater than 100 µM. It also gave a GI50 (OVCAR-4) of 85.1 µM, a TGI (OVCAR-4) greater than 100 µM and a CC50 (OVCAR-4; [13]) greater than 100 µM. It also gave a GI50 (A498 [12]) of 1060 nM, a TGI (A498 [12]) of 5.28 µM and a CC50 (A498 [12]; [13]) greater than 100 µM. It also gave an inhibition of growth at 10 µM (MCF7) of 55.2%, a GI50 (MDA-MB-435) of 6.71 µM and a TGI (MDA-MB-435) greater than 100 µM. For the same compound, the CC50 (MDA-MB-435; [13]) was greater than 100 µM, the GI50 (HCT-15) was 4.06 µM and the TGI (HCT-15) was greater than 100 µM. The CC50 (HCT-15; [13]) was greater than 100 µM, the GI50 (T47D) was 3.59 µM and the TGI (T47D) was 22.5 µM. For the same compound, the CC50 (T47D; [13]) was greater than 100 µM, the GI50 (NCI-H322M) was 8.31 µM and the TGI (NCI-H322M) was greater than 100 µM. For the same compound, the CC50 (NCI-H322M; [13]) was greater than 100 µM, the GI50 (SK-MEL-5) was 17 µM and the TGI (SK-MEL-5) was greater than 100 µM. It also gave a CC50 (SK-MEL-5; [13]) greater than 100 µM.
